# An excerpt weighted towards active compounds, which were near 2.3% of everything screened.
# HePTP inhibitor: blocks human HePTP tyrosine phosphatase; recombinant HePTP phosphatase activity, OD absorbance; P35236; actives 0.64% (n = 110,000); inhibition, % at 20 µM; AID 521; in the data active = inhibition above about 50%;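 also: plate controls were vehicle for no effect and reference inhibitor for full effect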
# AP complement: alternative pathway complement inhibition, orthogonal assay; Human serum alternative complement pathway, LPS-coated ELISA, C3 deposition; tested in compound mixtures; inhibition, % at 5 µM; actives 0.08% (n = 62,000); AID 1235;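 active = inhibition above 30% in each of the two pooled mixtures holding the compound, so the lower value exceeds 30%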;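 also: 0% = serum in Mg-EGTA without compound and 100% = EDTA serum blank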
#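 Test system – human serum alternative complement pathway, C3 deposition on LPS-coated wells · Buffer or medium – diluted human serum in Mg2+-EGTA GVB++ · Compound dosing – 5 µM each compound, pools of ten, 50 µM per pool · Schedule – 1 h serum-compound exposure at 37 °C · Measured by – Anti-C3 ELISA, OD 450 nm · Read-out basis – percent inhibition of C3 deposition onto LPS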
# Ecoli WT expand: blocks growth of wild type E. coli BW25113; OD600 absorbance; growth inhibition, % at 100 µM; actives 0.15% (n = 98,000); AID 710;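 active = growth inhibition above about 50% at one test dose, limit read from the data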;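 also: growth measured after 20 h incubation at 37 °C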
# PLAP activator: activators of human placental alkaline phosphatase; purified PLAP enzyme, luminescent substrate read-out; hits give high values; activation fold at 20 µM; P05187; actives 1.2% (n = 96,000); in the data active = activation fold above about 2
# Target sequence (P05187 whole entry, looked up): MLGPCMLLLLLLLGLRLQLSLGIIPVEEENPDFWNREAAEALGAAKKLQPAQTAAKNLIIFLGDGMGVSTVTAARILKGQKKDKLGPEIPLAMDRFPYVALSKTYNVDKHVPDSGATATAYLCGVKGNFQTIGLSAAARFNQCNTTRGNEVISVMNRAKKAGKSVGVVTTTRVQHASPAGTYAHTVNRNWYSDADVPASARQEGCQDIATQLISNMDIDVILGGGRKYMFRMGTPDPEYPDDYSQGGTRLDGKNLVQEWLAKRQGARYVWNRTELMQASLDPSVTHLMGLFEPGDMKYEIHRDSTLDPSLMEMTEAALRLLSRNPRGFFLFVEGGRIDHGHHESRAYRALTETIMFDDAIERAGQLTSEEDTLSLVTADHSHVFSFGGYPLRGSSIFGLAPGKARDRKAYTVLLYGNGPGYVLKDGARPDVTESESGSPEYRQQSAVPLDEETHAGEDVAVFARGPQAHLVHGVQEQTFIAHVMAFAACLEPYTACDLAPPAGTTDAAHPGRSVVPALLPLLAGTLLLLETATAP
# Ecoli tolC: E. coli tolC mutant growth inhibition. E. coli BW25113 tolC mutant growth, OD615. growth inhibition, % at 10 µM (by protocol). actives 2.2% (n = 65,000);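 active = growth inhibition at or above a cutoff equal to the mean over every tested compound plus 3 SD, cut at about 60% in these data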;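 also: growth measured after 20 h incubation at 37 °C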
#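 Test system: E. coli BW25113 ΔtolC::kan bacteria | Medium: Kanamycin-containing LB broth (50 µg/mL) | Dosing: One dose of 10 µM final | Times: 20 h incubation with compound, 37 °C | Detection: Optical density read at 615 nm | Read-out basis: Percent growth inhibition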
# * marks the source's active call; other numbers are inactive results; x = no result shown.
SMILES,HePTP inhibitor,AP complement,Ecoli WT expand,PLAP activator,Ecoli tolC
O=C(O)CN1C(=O)/C(=C\c2cc([N+](=O)[O-])ccc2Cl)SC1=S,34.3,x,x,x,x
COc1c(Br)cc(Cl)cc1/C=C1\C(=O)NC(=S)N(c2ccc(C)cc2)C1=O,102.9*,x,x,x,x
O=C(c1ccco1)N(CC1CCCO1)c1nc(-c2ccccc2)cs1 (centres undefined),2.3,3.7,-11.0,1.5,44.0
COc1cc(/C=C2/SC(=S)NC2=O)ccc1OS(=O)(=O)c1ccccc1,26.2,x,x,x,x
O=S(=O)(Nc1ccc(Cl)cc1)c1ccc2c(c1)OCCO2,-7.3,x,x,x,x
Cc1[nH]nc2c1C1(C(=O)Nc3ccc([N+](=O)[O-])cc31)C(C#N)=C(N)O2 (centres undefined),x,x,6.0,1.2,x
COc1ccc(S(=O)(=O)N2CCCC2C(=O)O)cc1 (centres undefined),6.7,x,x,x,x
O=C1NC(=S)N(c2ccc(F)cc2)C(=O)/C1=C/c1ccc(-c2cccc(C(=O)O)c2)o1,44.3,x,x,x,x
O=C1N=c2ccccc2=C1N=Nc1nc(O)c(-c2c(O)[nH]c3ccccc23)s1,66.0*,x,x,x,x
CCn1cc(C(=O)NCCCN(C)C)c(=O)c2cc(F)c(N3CCN(C)CC3)cc21,2.5,-3.2,100.0*,1.5,22.9
COc1ccc(C2C(C(=O)OCC(=O)NC(C)(C)C)CCC(=O)N2c2ccc(C)cc2)cc1OC (centres undefined),x,x,5.0,1.7,x
O=C1C(=O)N(Cc2ccco2)C(c2cccc(Cl)c2)/C1=C(\O)c1ccc2c(c1)OCCO2 (centres undefined),-10.7,20.8,3.0,x,69.7*
COC(=O)c1sc(NC(=O)CCc2ccccc2)c(C(=O)OC)c1C,104.0*,x,x,x,x
CC1=C(C(=O)Nc2ccccc2)C(c2cccs2)C(C#N)=C(SCC(=O)c2ccccc2)N1 (centres undefined),-2.2,x,x,x,x
Oc1ccc(-c2[nH]ncc2-c2ccc(Cl)cc2)c(O)c1,-0.7,7.1,30.0,1.6,100.0*
Cc1ccc(-c2noc(CN3CCCCC3)n2)cc1,x,x,11.0,1,x
CCOC(=O)c1c(C)[nH]c(C(=O)OC/C(O)=C(\C#N)c2nc3ccccc3[nH]2)c1C,7.7,9.9,7.0,2.1*,5.7
COc1cc(CN2CCN(C(=O)CC(C)C)CC2)cc(OC)c1,1.6,x,x,x,x
O=C(c1ccccc1)c1ccc2nc[nH]c2c1,4.7,6.8,15.0,2*,-4.1
CCn1cc(C(=O)NCc2ccc3c(c2)OCO3)c(=O)c2cc(F)c(N3CCN(C(=O)c4ccco4)CC3)cc21,x,x,73.0*,1.7,x
CCC(C)(C)n1nnnc1CN1CCC(c2nc3ccc(C)cc3[nH]2)CC1,1.9,23.9,5.0,2.3*,4.2
CCc1[nH]nc2c1C1(CCN(C(=O)c3ccccc3)CC1)C(C#N)=C(N)O2,5.5,-0.2,5.0,1.5,-8.4
COc1ccc(CNC(=O)c2c(N)n(CCCN3CCOCC3)c3nc4ccccc4nc23)cc1,x,x,6.0,1.9,x
O=C(Nc1nnc(-c2ccc3c(c2)CCCC3)o1)c1ccccc1Cl,9.6,22.4,6.0,1,97.6*
Cn1c(=O)c(N)c2c3c(cccc31)C(=O)c1ccccc1-2,-0.3,x,x,x,x
SMILES,HePTP inhibitor,AP complement,Ecoli WT expand,PLAP activator,Ecoli tolC
Cn1c(C(=O)N2CCN(c3cccc(C(F)(F)F)c3)CC2)cc2sccc21,-7.2,29.4,-29.0,1.1,70.9*
CC(Oc1cc2oc(=O)c3c(c2cc1Cl)CCCC3)C(=O)c1ccccc1 (centres undefined),-13.6,x,x,x,x
Cc1ccc(C)n1/N=C1\NC(=O)CS1,99.4*,x,x,x,x
COc1ccccc1CNC(=O)CSCc1cnn(-c2ccccc2)c1-n1cccc1,x,x,-15.0,2.7*,x
COc1cc(C2c3c(-c4ccccc4)n[nH]c3C(=O)N2c2ccccc2)ccc1O (centres undefined),4.8,6.7,-1.0,2.2*,17.8
COc1ccc(C(=O)Nc2nnc(-c3ccccc3)o2)cc1OC,13.9,10.2,-6.0,2.1*,36.4
Cc1ccc(N2C(=O)C3C(C2=O)C2C=CC3C23CC3)cc1Br (centres undefined),4.0,x,x,x,x
COC(=O)C(CCCC(C(=O)OC)C(=O)OC)C(=O)OC,-6.3,x,x,x,x
O=C(Nc1nc(SCc2ccc(F)cc2)ns1)c1ccco1,x,x,x,x,81.0*
COc1cc(C=NN2C(=O)C3C4C=CC(C5CC45)C3C2=O)cc(Br)c1O (centres undefined),3.7,x,x,x,x
CCN1C(=O)N(CC)C2C1N(COC(C)=O)C(=O)N2COC(C)=O (centres undefined),8.1,x,x,x,x
Cc1csc(-c2cc3ccc(O)c(CN4CC5(C)CC4CC(C)(C)C5)c3oc2=O)n1 (centres undefined),75.9*,x,x,x,x
COc1ccc(C(=O)CSc2ncn[nH]2)cc1,-0.3,x,x,x,x
Cc1ccc(C(=O)Nc2ccc(-c3nc4cc5ccccc5cc4[nH]3)cc2)cc1[N+](=O)[O-],56.3*,x,x,x,x
CCCCN(CCCNC(=O)c1ccc2nc(N3CCOCC3)sc2c1)Cc1ccccc1,x,x,0.0,2.2*,x
Cc1ccc(N2C(=O)/C(=C\c3ccc(-c4ccc(Cl)c(C(=O)O)c4)o3)C(=O)NC2=S)cc1,66.0*,x,x,x,x
Cc1cccc(Nc2nc(N3CCCC3)nc(N3CCCC3)n2)c1,x,x,-1.0,0.9,x
O=c1cc(O)nc(SCc2ccccc2)[nH]1,15.0,6.6,1.0,1.1,6.3
Cc1onc(-c2c(Cl)cccc2Cl)c1C(=O)NC1CCCC1,-13.3,x,x,x,x
C#CCOc1ccc(C2C(C(=O)OC)=C(C)NC3=C2C(=O)c2ccccc23)cc1 (centres undefined),3.9,x,x,x,x
CCOc1cc(CNCCO)cc(Br)c1OCc1cccs1,x,x,11.0,1.2,x
COc1ccc(OC)c(NC(=O)C2CCN(Cc3cnn(-c4ccccc4)c3-n3cccc3)CC2)c1,x,x,-10.0,1.9,x
CC(C)NC(=O)c1sc2nc3c(c(-c4cccs4)c2c1N)CN(C)CC3,x,x,2.0,2*,x
Cc1ccccc1-n1c(SC/C(O)=C(\C#N)c2nc3ccccc3[nH]2)nnc1-c1ccncc1,4.8,6.2,0.0,1.8,-11.1
CCCCn1nc(NC(=O)c2cccs2)c2cc3cc(OC)ccc3nc21,7.9,1.9,-13.0,1.5,63.4*
SMILES,HePTP inhibitor,AP complement,Ecoli WT expand,PLAP activator,Ecoli tolC
COC(=O)c1ccc(C(=O)OC)c(NC(=O)/C=C/c2ccc(Cl)cc2)c1,-12.6,x,x,x,x
CSc1ccc(/C=N/Nc2nc(Nc3ccccc3)nc(N3CCOCC3)n2)cc1,10.6,x,x,x,x
O=C(Nc1ccc(I)cc1)C1CC(=O)N(c2ccc(F)cc2)C1 (centres undefined),1.6,x,x,x,x
CC1(C)OC(=O)C(=Cc2ccc(I)o2)C(=O)O1,102.3*,x,x,x,x
CC(=O)Oc1ccc(C(=O)Nc2cc([N+](=O)[O-])ccc2O)cc1,21.6,x,x,x,x
CCOC(=O)c1cc2oc(C)cc2n1CC(=O)OC1CCCCC1,6.3,10.4,6.0,1,74.3*
O=C1C=CC(=O)c2c1c(-c1ccccc1)nn2-c1ccccc1,70.7*,x,x,x,x
COc1ccc(C/C(N)=N/OC(=O)COc2ccc(Br)c(C)c2)cc1,5.7,x,x,x,x
CCn1c(=N)n(CC(=O)C23CC4CC(CC(C4)C2)C3)c2ccccc21,5.7,4.0,17.0,1.2,99.3*
O/N=C(\c1ccc(Cl)cc1)c1cc2ccccc2o1,4.0,8.7,-3.0,1,97.5*
